# High-throughput results deposited in PubChem by several laboratories.
# In the library only some 2.6% were active in any assay of this set; here they are far more common.
# AHR act: AHR activators, primary screen, cell-based, luminescence, luciferase reporter, human. hit rate 2.5% among 320,000. Aryl hydrocarbon receptor (Homo sapiens), P35869. activation, % at 5 µM. AHR-responsive luciferase reporter cells. AID 2796, 2010; in the data active = activation above about 47%;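 also: 0% = vehicle wells and 100% = reference agonist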
# procasp7 counter: procaspase-7 activators, primary screen, counter-screen for procaspase-3 activator project, biochemical, absorbance, HTS, human; Caspase-7 (Homo sapiens), P55210; recombinant procaspase-7, Ac-DEVD-pNA absorbance 405 nm; D23A/D198A/D206A triple mutant, cannot self-cleave; scale: DMSO 0, 5 µM enzyme 100; activation, % at 8.5 µM; hit rate 0.093% among 330,000; AID 463210, 2010;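 active = percent activation above the screen-wide mean plus 3 SD, cut at about 25% in these data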
# Target sequence (P55210 whole entry D23A/D198A/D206A): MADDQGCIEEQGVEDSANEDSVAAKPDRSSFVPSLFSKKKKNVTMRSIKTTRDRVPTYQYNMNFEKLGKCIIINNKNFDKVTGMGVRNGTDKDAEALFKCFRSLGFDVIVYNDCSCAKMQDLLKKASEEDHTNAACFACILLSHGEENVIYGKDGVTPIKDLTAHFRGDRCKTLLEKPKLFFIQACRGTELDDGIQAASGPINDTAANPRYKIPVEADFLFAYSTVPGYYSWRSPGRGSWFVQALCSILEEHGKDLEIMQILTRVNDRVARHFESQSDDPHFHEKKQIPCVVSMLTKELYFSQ
#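 Test system: Procaspase-7 triple mutant (PC-7 D3A). Also added: Ac-DEVD-pNA substrate, 400 µM as added. Schedule: 1 h enzyme–compound preincubation and 2 h substrate reaction, both 25 °C. Signal: p-Nitroaniline absorbance at 405 nm, read at 0 and 120 min. Control set: low DMSO alone, high DMSO plus 5 µM PC-7.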
# PolyA inhibitor: polyadenylation inhibitors in yeast reporter cells, primary screen, luminescence, S. cerevisiae; S. cerevisiae SKY197-pL101 polyadenylation reporter, beta-gal luminescence; efflux-impaired pdr1/pdr3 knockout yeast; score 100 = 6 SD above DMSO; activity score, % at 12 µM; hit rate 0.02% among 300,000;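 active = lowest replicate activity score at least 50, where 100 means six control SD above control mean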;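 also: yeast exposed to compound for 9 h at 30 °C; higher score means more reporter readthrough which indicates perturbed polyadenylation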
# proCasp3 act: activators of human procaspase-3 D3A mutant, primary screen, biochemical, absorbance, PC-3 D3A mutant, single concentration; activation, % at 8.5 µM; Caspase-3 (Homo sapiens), P42574; hit rate 0.11% among 330,000; AID 463141, 2010; recombinant procaspase-3 D3A, Ac-DEVD-pNA absorbance 405 nm;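 active = activation above the mean of all tested compounds plus 3 SD, cut at about 21% in these data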;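 also: 0% = DMSO alone and 100% = DMSO wells spiked with extra 5 µM PC-3 D3A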
# Target sequence (P42574 whole entry D9A/D28A/D175A): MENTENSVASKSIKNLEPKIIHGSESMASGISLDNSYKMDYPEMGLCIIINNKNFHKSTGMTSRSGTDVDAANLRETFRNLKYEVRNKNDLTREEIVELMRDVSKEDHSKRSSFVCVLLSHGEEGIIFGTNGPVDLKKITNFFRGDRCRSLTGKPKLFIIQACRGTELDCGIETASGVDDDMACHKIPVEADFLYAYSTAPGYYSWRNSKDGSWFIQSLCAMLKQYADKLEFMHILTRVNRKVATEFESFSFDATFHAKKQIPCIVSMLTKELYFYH
#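 Assay system: Autoprocessing-dead procaspase-3 D3A mutant enzyme; also added: Ac-DEVD-pNA; doses: one concentration, 8.5 µM nominal, 0.8% DMSO; times: 1 h compound preincubation, 2 h substrate hydrolysis at 25 °C; technique: 405 nm absorbance of p-nitroaniline, reads at 0 and 120 min; measure: % activation between DMSO and enzyme-spiked controls; repeats: single replicate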
# * hit, by the source's call; nt = no result given.
SMILES,AHR act,procasp7 counter,PolyA inhibitor,proCasp3 act
COc1ccccc1NC(=O)c1c([N+](=O)[O-])c(C(C)(C)C)nn1C,7,13,-12,-10
Cc1ccc(C=Nc2ccccc2C(N)=O)s1,55*,-4,-4,-3
O=C(NCc1ccc2c(c1)OCO2)C(=O)NCC1OCCCN1S(=O)(=O)c1cc(F)ccc1F (stereo not given),0,-2,2,-1
O=C(CSc1nnc(CCc2ccccc2)n1-c1ccc(Cl)cc1)NCc1ccccc1,-1,4,0,14
Cc1ccccc1NC(=O)c1ccc(-n2cncn2)nc1,121*,4,12,4
O=[N+]([O-])c1ccccc1-c1ccc(CN2CCN(c3ccccc3)CC2)o1,7,-7,15,5
O=C(/C=C/c1ccc(Br)cc1)c1ccc(NC(=O)c2ccco2)cc1,48*,0,-14,3
O=C(Nc1nc2c(F)cc(F)cc2s1)C1CC(=O)N(Cc2ccco2)C1 (stereo not given),60*,-15,3,0
CCOC(=O)c1ccccc1NC(=O)CSc1nc(N)cc(=O)[nH]1,0,1,24,3
O=C(Nc1sc2c(c1C(=O)O)CCCCC2)c1ccco1,14,-3,2,-7
O=C(NCCCn1ccnc1)c1cccc(Br)c1,39,5,-13,2
Oc1ccc(/C=N/Nc2ccc3ccccc3c2)c(O)c1,61*,-2,2,0
O=C(/C=C/Nc1ccc(Br)cc1F)c1ccco1,46,-10,-22,-10
CNC(=O)c1[nH]cnc1C(=O)Nc1cccc(OC)c1,57*,9,4,-1
c1coc(-c2nnc3sc(-c4cccs4)nn23)c1,55*,-5,nt,-8
Cc1cc(N)n2ncc(-c3ccc(F)cc3)c2n1,45,3,-10,-5
COc1ccccc1/C=C1\SC(=S)N(CCC(=O)NNC(=O)c2ccccc2O)C1=O,56*,-9,4,-2
Cn1c(NC(=O)c2cccnc2)nc2ccccc21,78*,14,5,-5
C/C(=N\NC(=O)COc1ccccc1[N+](=O)[O-])c1cccs1,57*,3,-8,4
Cc1ccsc1C=Nc1ccc(O)cc1,0,-12,-3,-4
Nc1cc(Cl)nc(N/N=C/c2c(O)ccc3ccccc23)n1,55*,-14,-59,2
C/C(=N\Nc1ccc2nncn2n1)c1ccc(Br)s1,78*,-10,-1,0
CCN1CCN(CCCNC(=O)CCC(=O)N2CC(C)Oc3ccc(C)cc32)CC1 (stereo not given),2,-5,-12,2
Nc1c2c(nc3ccc(Br)cc13)N(Cc1ccccc1)CC2,50*,0,-5,-3
CCCc1cc(=O)[nH]c(SCC(=O)NCC2COc3ccccc3O2)n1 (stereo not given),0,8,nt,3
SMILES,AHR act,procasp7 counter,PolyA inhibitor,proCasp3 act
CCN(CC)S(=O)(=O)c1ccc2[nH]c(=O)cc(C(=O)Nc3ccc(C)cc3)c2c1,11,0,2,4
CCOc1ccc2nc(N/C(N)=N/C(=S)Nc3ccc(OC)cc3)nc(C)c2c1,64*,-7,1,2
CN1C(=O)S/C(=C/c2cccnc2)C1=O,0,-2,-2,-17
COc1cccc2cc(-c3nc4ccccc4o3)c(=O)oc12,18,-11,103*,-11
CCOC(=O)C1CCN(C(=O)c2ccc(OCC(=O)Nc3cccc(C(F)(F)F)c3)c(OC)c2)CC1,-2,10,-4,3
COc1cccc(NC(=O)c2ccc(NCCCN3CCC(C)CC3)c([N+](=O)[O-])c2)c1,2,4,10,3
Nc1cc(=O)nc(SCC(=O)N2CCN(c3ccccc3)CC2)n1-c1ccc(F)cc1,-1,-8,-3,3
COc1ccccc1NC(=O)/C=C1\NC(=O)CS1,22,5,23,-4
c1ccc(-c2nc(-c3cccnc3)n[nH]2)cc1,65*,0,20,0
COc1cc2c(cc1NC(=O)COC(=O)CNC(=O)c1ccccc1)oc1ccccc12,46,-2,-8,5
COc1ccc(C(=O)NCCS(=O)(=O)NCc2ccccc2OC)cc1,4,5,12,-1
CCc1nnc(SCC(=O)Nc2ccc3c(c2)OCO3)n1CC,50*,12,3,-7
CC(C)N1CCN(Cc2ccc(C#CCCO)cc2)CC1CCO (stereo not given),0,-2,22,-3
CCCC(=O)Nc1ccc(C(=O)Nc2cc(C(F)(F)F)ccc2Cl)cc1,63*,13,-10,9
COc1ccccc1NC(=O)c1nc(S(=O)(=O)Cc2ccccc2)ncc1Cl,60*,5,-46,-9
O=c1[nH]c(SCc2n[nH]c(=S)n2-c2ccccc2)nc2ccccc12,9,-5,-7,-4
COc1cc(OC)c(OC)cc1/C=N/Nc1nc2ccccc2[nH]1,54*,9,1,-1
O=[N+]([O-])CC(=Nc1ccc(F)cc1)N/N=C\c1oc(O)c2ccccc12,54*,-5,13,-3
CC(=O)c1ccc(OC(=O)COc2ccccc2Cl)cc1,-1,-3,9,2
CCN(CC)S(=O)(=O)c1cccc(NC(=O)c2cccc(S(=O)(=O)N3CCCC3)c2)c1,4,4,nt,5
CN(C)C1=NC(=O)/C(=C/c2ccc(-c3ccc(S(N)(=O)=O)cc3)o2)S1,24,-15,-7,-13
CC(=O)C1=C(C)NC(SCC(=O)c2cc(Cl)ccc2Cl)=C(C#N)C1c1ccco1 (stereo not given),83*,-22,18,-17
CC(C)[C@H](NC(=O)c1ccccc1)C(=O)Nc1ccc2c(c1)OCO2,29,7,nt,-3
Cc1nc2ccc(Cl)cc2nc(C)/c1=N\O,58*,3,2,0
CNC(=S)N=Nc1c(O)[nH]c2ccccc12,40,-15,15,-2
O=C(NCC1COCCO1)c1cc(COc2ccc(F)cc2F)on1 (stereo not given),-1,4,11,1
Cc1cc(NC(=O)c2nn(C)c(C)c2Br)no1,63*,-4,-9,5
COc1ccccc1CNC(=O)[C@H](C)NC(=O)C1CCN(C(=O)[C@@H]2CCCN2C(=O)OC(C)(C)C)CC1,0,1,28,5
COc1ccc(C(O)Cc2nccn2C)cc1 (stereo not given),0,-1,3,0
